Laboratory results: ChEMBL document CHEMBL2401613, “Benzofused hydroxamic acids: useful fragments for the preparation of histone deacetylase inhibitors. Part 1: hit identification” (Bioorg Med Chem Lett, 2013)
≈ marks a conversion by molar mass, not a printed value.

Assays:
[1] = target: T1, Histone deacetylase (Homo sapiens) (UniProt Q13547+O15379+Q9UBN7+Q92769+Q9UQL6+Q8WUI4+Q9BY41+Q96DB2+P56524+Q9UKV0+Q969S8); assay: Inhibition of HDAC (unknown origin) at 1 uM; assay type: protein assay
Summary of the method: (§1)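 HeLa nuclear extract HDAC incubated with an acetylated-lysine substrate and inhibitor. Deacetylated substrate mixed with developer gives a fluorophore, read at ex/em 335/460 nm. Two-point screen at 0.1 and 1.0 µM, expressed as % inhibition. Triplicate determinations, averaged.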

[2] = target: T1, Histone deacetylase (Homo sapiens); assay: Inhibition of HDAC (unknown origin) at 0.1 uM; assay type: protein assay; summary of the method: as §1
[3] = Aqueous solubility of the compound at pH 7.4; assay type: physicochemical
HCT-116 [4] = assay: Cytotoxicity against human HCT116 cells after 5 days by Alamar Blue assay; assay type: functional, cell-based; conditions: HCT-116, 120 h
Summary of the method: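 Colon cancer HCT-116 cells were seeded in complete medium, and inhibitors were added after 24 h at 0.1–100 µM in quadruplicate. After 5 days, Alamar Blue was added and plates were incubated a further 4 h. Fluorescence was read at ex 530/em 590 nm. IC50 is the concentration giving 50% inhibition of proliferation.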

Histone deacetylase = assay: Inhibition of HDAC in human HeLa cells assessed as deacetylation of substrate by fluorescence plate reader analysis; assay type: cell-based
Summary of the method: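 Enzyme source: HeLa cell nuclear extract (partially purified HDAC). Extract incubated with an acetylated-lysine substrate in the presence of inhibitor; a developer then releases a fluorophore from the deacetylated substrate, read at ex/em 335/460 nm. IC50 is the concentration giving 50% inhibition of enzymatic activity, from triplicate runs averaged. SAHA and LAQ-xx were positive controls.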

HCT-116 [5] = assay: Antitumor activity against human HCT116 cells xenografted in CD1 mouse assessed as reduction in tumor volume at 50 mg/kg, po; assay type: functional; parameters: scale not given: the % may be the effect or the level left
Summary of the method: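 Female CD1 nude (nu/nu) athymic mice were dosed orally at 50 and 100 mg/kg for 21 days, n = 4 per group. Vehicle control was 0.5% CMC at 10 mL/kg. Read-out was tumor volume inhibition (TVI).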

Structure (SMILES) | inhibition [1] [%] | inhibition [2] [%] | solubility [3] [µg/mL] | IC50 (HCT-116 [4]) [nM] | IC50 (Histone deacetylase) [nM] | Activity (HCT-116 [5]) [%]
O=C(CCc1ccccc1)Nc1ccc2cc(C(=O)NO)sc2c1 | 76 | 42 | 4 (≈ 11.8 µM) | 2600 | – | –
O=C(NO)c1cc2c(Cl)cccc2s1 | – | – | – | – | 11630 | –
Cc1ccc2cc(C(=O)NO)sc2c1 | – | – | – | – | 1760 | –
O=C(Cc1ccncc1)Nc1ccc2sc(C(=O)NO)cc2c1 | 78 | 49 | 4 (≈ 12.2 µM) | 8600 | – | –
COc1ccc(CC(=O)Nc2ccc3cc(C(=O)NO)sc3c2)cc1 | 84 | 75 | – | 490 | – | –
N[C@@H](C(=O)Nc1ccc2cc(C(=O)NO)sc2c1)c1ccccc1 | 85 | 70 | – | 500 | – | –
O=C(NO)c1cc2ccc(CSc3ccc(F)cc3)cc2s1 | 24 | < 20 | – | – | – | –
O=C(Cc1ccccc1)NCc1ccc2cc(C(=O)NO)sc2c1 | 88 | 60 | – | 1200 | – | –
O=C(NO)c1cc2ccc(CN(CCO)C(=O)Nc3ccccc3)cc2s1 | 91 | 77 | – | 1400 | – | –
O=C(NO)c1cc2ccc(COc3cccc(F)c3)cc2s1 | 68 | 23 | – | – | – | –
COc1cc2cc(C(=O)NO)sc2cc1C | – | – | – | – | 1350 | –
O=C(NO)c1cc2ccsc2s1 | – | – | – | – | 1080 | –
N[C@@H](CCc1ccccc1)C(=O)Nc1ccc2cc(C(=O)NO)sc2c1 | 85 | 71 | – | 3400 | – | –
N[C@H](CCc1ccccc1)C(=O)Nc1ccc2cc(C(=O)NO)sc2c1 | 78 | 44 | – | 320 | – | –
COc1cccc2sc(C(=O)NO)cc12 | – | – | – | – | 3790 | –
COc1cccc(CC(=O)Nc2ccc3cc(C(=O)NO)sc3c2)c1 | 83 | 65 | – | 600 | – | –
O=C(NO)c1cc2cccc(C(F)(F)F)c2s1 | – | – | – | – | 9190 | –
Cc1cc2sc(C(=O)NO)cc2cc1O | – | – | – | – | 989 | –
CN(C(=O)CCc1ccccc1)c1ccc2cc(C(=O)NO)sc2c1 | 63 | 21 | 4 (≈ 11.3 µM) | – | – | –
O=C(NO)c1cc2ccc(COc3ccc(F)cc3)cc2s1 | 31 | < 20 | – | – | – | –
O=C(NCc1ccc2cc(C(=O)NO)sc2c1)c1cccnc1 | 84 | 72 | – | 730 | – | –
O=C(CCc1ccccc1)Nc1ccc2sc(C(=O)NO)cc2c1 | 69 | 28 | 4 (≈ 11.8 µM) | – | – | –
O=C(NO)c1cc2sccc2s1 | – | – | – | – | 557 | –
N[C@H](Cc1ccccc1)C(=O)Nc1ccc2cc(C(=O)NO)sc2c1 | 77 | 41 | – | 340 | – | –
O=C(Cc1cccnc1)Nc1ccc2sc(C(=O)NO)cc2c1 | – | 49 | 4 (≈ 12.2 µM) | 17000 | – | –
O=C(NO)c1cc2ccc(NCCc3ccccc3)cc2s1 | 73 | 32 | 4 (≈ 12.8 µM) | – | – | –
O=C(Cc1ccccn1)Nc1ccc2sc(C(=O)NO)cc2c1 | 74 | 39 | 4 (≈ 12.2 µM) | – | – | –
O=C(NO)c1cc2ccc(CN(CCO)c3ccccc3)cc2s1 | 76 | 53 | – | 1700 | – | –

Structure (SMILES) | inhibition [1] [%] | inhibition [2] [%] | solubility [3] [µg/mL] | IC50 (HCT-116 [4]) [nM] | IC50 (Histone deacetylase) [nM] | Activity (HCT-116 [5]) [%]
O=C(NCc1ccc2cc(C(=O)NO)sc2c1)c1ccco1 | 92 | 89 | – | 70 | – | –
COc1ccccc1CC(=O)Nc1ccc2cc(C(=O)NO)sc2c1 | 81 | 54 | – | 550 | – | –
O=C(Cc1ncc[nH]1)Nc1ccc2cc(C(=O)NO)sc2c1 | 78 | 24 | – | – | – | –
O=C(NO)c1cc2ccccc2s1 | – | – | – | – | 2170 | –
N[C@@H](Cc1ccccc1)C(=O)Nc1ccc2cc(C(=O)NO)sc2c1 | 81 | 54 | – | 5000 | – | –
O=C(Cc1ccccc1)Nc1ccc2sc(C(=O)NO)cc2c1 | 82 | 48 | 4 (≈ 12.3 µM) | 1300 | – | –
O=C(Cc1ccc2c(c1)OCO2)Nc1ccc2cc(C(=O)NO)sc2c1 | 78 | 55 | – | – | – | –
O=C(NO)c1cc2cc(NCc3ccccc3)ccc2s1 | 68 | 28 | 4 (≈ 13.4 µM) | – | – | –
O=C(NO)c1cc2ccc(NCc3ccccc3)cc2s1 | 79 | 58 | 4 (≈ 13.4 µM) | 1300 | – | –
O=C(NO)c1cc2cc(NCCc3ccccc3)ccc2s1 | 61 | 28 | 4 (≈ 12.8 µM) | – | – | –
CN(C(=O)CCc1ccccc1)c1ccc2sc(C(=O)NO)cc2c1 | 67 | 27 | 4 (≈ 11.3 µM) | – | – | –
O=C(Cc1cccnc1)Nc1ccc2cc(C(=O)NO)sc2c1 | 83 | 62 | 4 (≈ 12.2 µM) | 3000 | – | –
O=C(NO)c1csc2ccccc12 | – | – | – | – | 76130 | –
O=C(NO)c1cc2cccc(Cl)c2s1 | – | – | – | – | 2910 | –
O=C(Cc1ccccc1)Nc1ccc2cc(C(=O)NO)sc2c1 | 85 | 71 | 4 (≈ 12.3 µM) | 100 | – | 26
CN(C)c1ccc(CC(=O)Nc2ccc3cc(C(=O)NO)sc3c2)cc1 | 82 | 57 | – | 500 | – | –
Cc1ccc2cc(C(=O)NO)sc2c1F | – | – | – | – | 458 | –
O=C(Cc1ccsc1)Nc1ccc2cc(C(=O)NO)sc2c1 | 87 | 73 | – | 110 | – | –
O=C(NO)c1cc2ccc(CN(CCO)Cc3ccccc3)cc2s1 | 80 | 52 | – | 830 | – | –
O=C(Cc1ccccn1)Nc1ccc2cc(C(=O)NO)sc2c1 | 78 | 59 | 4 (≈ 12.2 µM) | 480 | – | –
CN(C)CCCC(=O)Nc1ccc2cc(C(=O)NO)sc2c1 | 79 | 50 | 1310 (≈ 4080 µM) | 2400 | – | –
N#Cc1cc2ccc(NC(=O)[C@H](N)c3ccccc3)cc2s1 | < 20 | < 20 | – | – | – | –
O=C(NO)c1cc2ccc(COc3ccccc3F)cc2s1 | 58 | 22 | – | – | – | –
O=C(NO)c1cc2ccc(CN3CCc4ccccc4C3)cc2s1 | 83 | 53 | – | 1300 | – | –
O=C(Cc1ccncc1)Nc1ccc2cc(C(=O)NO)sc2c1 | 84 | 66 | 4 (≈ 12.2 µM) | 1800 | – | –
O=C(NCc1ccc2cc(C(=O)NO)sc2c1)c1ccccc1 | 87 | 93 | – | 250 | – | –
N[C@H](C(=O)Nc1ccc2cc(C(=O)NO)sc2c1)c1ccccc1 | 85 | 69 | – | 770 | – | –
